In ChEMBL document CHEMBL1221219, “Selective blockade of 2-arachidonoylglycerol hydrolysis produces cannabinoid behavioral effects” (Nat Chem Biol, 2009):
The source made the active and inactive calls. The calls are words filed in the database; no cut-off is given here.

Columns and labels:
Mus musculus [1] = experiment: Inhibition of MAGL in C57B1/6J mouse brain membrane assessed as increase in 2-AG level at 16 mg/kg, ip upto 24 hrs by competitive activity-based protein profiling method relative to control; assay type: functional; details: route intraperitoneal
Outline: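 Male C57Bl/6J mice dosed i.p. in 4:1 v/v PEG300:Tween80, with vehicle controls; killed at set times (0.5-24 h, or 4 h). Brain membrane 2-AG hydrolysis measured by LC-MS substrate assay, and brain 2-AG measured by lipid LC-MS, relative to vehicle.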

Mus musculus [2] = experiment: Inhibition of MAGL in C57B1/6J mouse brain membrane at 4 mg/kg, ip after 4 hrs by competitive activity-based protein profiling method relative to control; assay type: functional; details: route intraperitoneal
Outline: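 Male C57Bl/6J mice (6-8 weeks, 20-26 g) dosed i.p. in 4:1 v/v PEG300:Tween80 vehicle at 4 ul g^-1; killed 4 h post-dose. Brain membrane proteomes were then labelled with FP-rhodamine (2 μM, 30 min, room temperature), resolved by SDS-PAGE and scanned in-gel for fluorescence. MAGL signal was compared with vehicle-treated controls.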

Mus musculus [3] = experiment: Inhibition of PLA2G7 in C57B1/6J mouse brain membrane at 16 mg/kg, ip after 4 hrs by competitive activity-based protein profiling-MudPIT method; assay type: functional, organism-based; parameters: dose 16 mg/kg
Outline: (§1)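 After i.p. dosing in 4:1 PEG300:Tween80, male C57Bl/6J mice were killed at 4 h. Brain membrane proteomes from treated and vehicle mice were labelled with FP-biotin. Labelled proteins were enriched on avidin, digested on-bead with trypsin and analysed by multidimensional LC-MS. Proteins were identified by SEQUEST, and dosed samples were compared with vehicle.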

Mus musculus [4] = experiment: Change in arachidonic acid levels in intraperitoneally dosed C57B1/6J mouse brain by LC-MS; assay type: functional, organism-based
Outline: (§2)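 Male C57Bl/6J mice given 4, 8, 16 or 40 mg kg^-1 i.p. in 4:1 PEG300:Tween80 at 4 μl g^-1, or vehicle, and killed after 4 h. Whole-brain lipids were quantified by LC-MS.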

Mus musculus [5] = experiment: Induction of hypomotility in CB1 receptor deficient C57B1/6J mouse at 16 mg/kg, ip; assay type: functional, organism-based; parameters: dose 16 mg/kg
Outline: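 Male C57Bl/6J mice, 6-8 weeks, 20-26 g, given 16 mg kg^-1 i.p. in 4:1 v/v PEG300:Tween80 at 4 μl g^-1; vehicle controls received PEG300:Tween80 alone. Cannabinoid effects were scored in the tetrad test.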

Mus musculus [6] = experiment: Inhibition of FAAH in C57B1/6J mouse brain membrane at 10 mg/kg, ip by competitive activity-based protein profiling method; assay type: functional, organism-based; parameters: dose 10 mg/kg
Mus musculus [7] = experiment: Decrease in arachidonic acid levels in C57B1/6J mouse brain at 16 mg/kg, ip by LC-MS; assay type: functional, organism-based; parameters: dose 16 mg/kg
Outline: (§3)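 Mice received 16 mg kg^-1 i.p. in 4:1 PEG300:Tween80 and were killed at 0.5, 1, 2, 4, 8 and 24 h. Brain lipids, including N-acylethanolamines, MAGs, free fatty acids and arachidonic acid, were measured by LC-MS.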

Mus musculus [8] = experiment: Change in N-acylethanolamine level in C57B1/6J mouse brain at 16 mg/kg, ip by LC-MS; assay type: functional, organism-based; parameters: dose 16 mg/kg; outline: as §3
Mus musculus [9] = experiment: Inhibition of PAFAH-1Bg in C57B1/6J mouse brain membrane at 16 mg/kg, ip after 4 hrs by competitive activity-based protein profiling-MudPIT method; assay type: functional, organism-based; parameters: dose 16 mg/kg; outline: as §1
Mus musculus [10] = experiment: Inhibition of ABHD10 in C57B1/6J mouse brain membrane at 16 mg/kg, ip after 4 hrs by competitive activity-based protein profiling-MudPIT method; assay type: functional, organism-based; parameters: dose 16 mg/kg
Outline: (§4)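 Mice were dosed 16 mg kg^-1 i.p. or vehicle and killed at 4 h. Brain membrane proteomes were labelled with FP-biotin, avidin-enriched, trypsin-digested on bead, analysed by multidimensional LC-MS and identified by SEQUEST.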

Mus musculus [11] = experiment: Change in monopalmitoylglycerol levels in intraperitoneally dosed C57B1/6J mouse brain by LC-MS; assay type: functional, organism-based; outline: as §2
Mus musculus [12] = experiment: Inhibition of JZL184 induced immobility in C57B1/6J mouse at 16 mg/kg, ip; assay type: functional, organism-based; parameters: dose 16 mg/kg
Mus musculus [13] = experiment: Inhibition of ABHD11 in C57B1/6J mouse brain membrane at 16 mg/kg, ip after 4 hrs by competitive activity-based protein profiling-MudPIT method; assay type: functional, organism-based; parameters: dose 16 mg/kg; outline: as §4
Mus musculus [14] = experiment: Inhibition of LYPLA3 in C57B1/6J mouse brain membrane at 16 mg/kg, ip after 4 hrs by competitive activity-based protein profiling-MudPIT method; assay type: functional, organism-based; parameters: dose 16 mg/kg; outline: as §1
Mus musculus [15] = experiment: Inhibition of APT2 in C57B1/6J mouse brain membrane at 16 mg/kg, ip after 4 hrs by competitive activity-based protein profiling-MudPIT method; assay type: functional, organism-based; parameters: dose 16 mg/kg; outline: as §4
Mus musculus [16] = experiment: Change in monoacylglycerol level in C57B1/6J mouse brain at 16 mg/kg, ip by LC-MS; assay type: functional, organism-based; parameters: dose 16 mg/kg; outline: as §3
Mus musculus [17] = experiment: Inhibition of PNPLA8 in C57B1/6J mouse brain membrane at 16 mg/kg, ip after 4 hrs by competitive activity-based protein profiling-MudPIT method; assay type: functional, organism-based; parameters: dose 16 mg/kg; outline: as §1
[18] = molecular target: Cannabinoid receptor 2 (Homo sapiens) (UniProt P34972); experiment: Displacement of [3H]CP-55940 from CB2 expressed in CHO cells after 90 mins by liquid scintillation; assay type: cell-based
Mus musculus [19] = experiment: Inhibition of FAAH in C57B1/6J mouse brain membrane at 4 mg/kg, ip after 4 hrs by competitive activity-based protein profiling method relative to control; assay type: functional; details: route intraperitoneal
Outline: (§5)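 Male C57Bl/6J mice (6-8 weeks, 20-26 g) given inhibitor i.p. in 4:1 v/v PEG300:Tween80 at 4 ul g^-1 (4-40 mg kg^-1); vehicle controls. Brain membrane proteomes (1 mg ml^-1 in PBS) labelled with FP-rhodamine (2 μM) for 30 min at room temperature. Readout by SDS-PAGE and in-gel fluorescence scanning, compared with vehicle.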

Mus musculus [20] = experiment: Change in 2-AG levels in intraperitoneally dosed C57B1/6J mouse brain by LC-MS; assay type: functional, organism-based; outline: as §2
Mus musculus [21] = experiment: Inhibition of FAAH in C57B1/6J mouse brain membrane at 16 mg/kg, ip after 4 hrs by competitive activity-based protein profiling-MudPIT method; assay type: functional, organism-based; parameters: dose 16 mg/kg; outline: as §1
Mus musculus [22] = experiment: Inhibition of […] in C57B1/6J mouse brain membrane assessed as residual 2-AG hydrolysis activity at 16 mg/kg, ip after 4 hrs relative to control; assay type: functional; details: route intraperitoneal
Outline: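 Brain membranes from mice given 4-40 mg kg^-1 i.p. for 4 h were assayed for 2-AG hydrolysis by LC-MS substrate assay. Activity is expressed relative to vehicle control.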

Mus musculus [23] = experiment: Change in mono-oleoylglycerol levels in intraperitoneally dosed C57B1/6J mouse brain by LC-MS; assay type: functional, organism-based; outline: as §2
Mus musculus [24] = experiment: Inhibition of PREPL in C57B1/6J mouse brain membrane at 16 mg/kg, ip after 4 hrs by competitive activity-based protein profiling-MudPIT method; assay type: functional, organism-based; parameters: dose 16 mg/kg; outline: as §1
Mus musculus [25] = experiment: Inhibition of AADACL1 in C57B1/6J mouse brain membrane at 16 mg/kg, ip after 4 hrs by competitive activity-based protein profiling-MudPIT method; assay type: functional, organism-based; parameters: dose 16 mg/kg; outline: as §4
Mus musculus [26] = experiment: Inhibition of FAAH in intraperitoneally dosed C57B1/6J mouse brain membrane after 4 hrs by competitive activity-based protein profiling method; assay type: functional, organism-based; outline: as §5

Chain of Cannabinoid receptor 2 (Homo sapiens) (P34972 whole entry): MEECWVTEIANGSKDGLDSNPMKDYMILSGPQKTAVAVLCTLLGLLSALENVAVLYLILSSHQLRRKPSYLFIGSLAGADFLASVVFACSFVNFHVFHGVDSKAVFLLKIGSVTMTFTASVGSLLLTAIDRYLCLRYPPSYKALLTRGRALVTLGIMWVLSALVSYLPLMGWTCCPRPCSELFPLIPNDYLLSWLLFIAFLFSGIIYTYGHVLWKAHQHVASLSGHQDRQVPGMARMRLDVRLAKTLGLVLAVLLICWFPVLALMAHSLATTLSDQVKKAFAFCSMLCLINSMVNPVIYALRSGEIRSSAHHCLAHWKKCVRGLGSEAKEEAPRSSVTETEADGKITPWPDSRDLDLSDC

O=C(Oc1ccc([N+](=O)[O-])cc1)N1CCC(C(O)(c2ccc3c(c2)OCO3)c2ccc3c(c2)OCO3)CC1 was tested, and the inhibition in vivo at 16 mg/kg (Mus musculus [1]) was greater than 80%, the “fold change (FC)” value (Mus musculus [2]) was 5 and the inhibition (Mus musculus [3]) was “inactive”. For the same compound, the Activity (Mus musculus [4]) was “inactive”, the Activity (Mus musculus [5]) was “inactive” and the inhibition (Mus musculus [6]) was “Active”. The Activity (Mus musculus [7]) was “Active”, the Activity (Mus musculus [8]) was “inactive” and the inhibition (Mus musculus [9]) was “inactive”. The inhibition (Mus musculus [10]) was “inactive”, the Activity (Mus musculus [11]) was “inactive” and the inhibition (Mus musculus [12]) was “Active”. The inhibition (Mus musculus [13]) was “inactive”, the inhibition (Mus musculus [14]) was “inactive” and the inhibition (Mus musculus [15]) was “inactive”. For the same compound, the Activity (Mus musculus [16]) was “inactive”, the inhibition (Mus musculus [17]) was “inactive” and the Activity [18] was “inactive”. The inhibition in vivo at 4 mg/kg (Mus musculus [19]) was less than 20%, the Activity (Mus musculus [20]) was “inactive” and the inhibition (Mus musculus [21]) was “inactive”. The Activity (Mus musculus [22]) was 35%, the Activity (Mus musculus [23]) was “inactive” and the inhibition (Mus musculus [24]) was “inactive”. The inhibition (Mus musculus [25]) was “inactive” and the inhibition (Mus musculus [26]) was “Dose-dependent effect”.
